Sampled rows, rich in hits. Any-hit rate of the full collection: about 2.1%.
bovine MsrA act: bovine methionine sulfoxide reductase A activation | activation, % at 10.6 µM | actives 0.3% (n = 360,000) | AID 602163 | purified bovine MsrA, absorbance read-out; in the data active means activation above about 7.5%
IMP-1 inhibitor: blocks Pseudomonas aeruginosa IMP-1 metallo-beta-lactamase | actives 0.45% (n = 290,000) | inhibition, % at 5.6 µM | AID 1556 | purified IMP-1, nitrocefin hydrolysis, epi-absorbance fluorescence;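 active means inhibition above the mean plus 3 SD of all compounds in the same screening run, cut at about 4.5% in these data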
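System: purified IMP-1 / Input: IMP-1 dispensed at 0.2 nM / Medium: 50 mM HEPES pH 7.1, 50 µM ZnSO4, 0.05% Brij 35 / Timing: 15 min enzyme–compound preincubation, then 25 min nitrocefin reaction, 25 °C / Technique: plate fluorescence quenching by hydrolysis product, ex 480/em 530 nm / Repeats: singlicate testing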
MsrA inhibitor: inhibits bovine methionine sulfoxide reductase A; purified bovine MsrA, absorbance read-out; inhibition, % at 15.5 µM; actives 0.75% (n = 360,000)
PKA-R2B activ: activators of human PKA-R2B complex. PKA-R2B holoenzyme dissociation, Cy5-IP20 fluorescence polarization; R2B truncated from residue 108, S112A mutant; 0% DMSO only, 100% 113 µM cGMP. P22694+P31323. AID 504700. activation, % at 11.4 µM. actives 0.079% (n = 340,000);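 active means activation above a cutoff set at the mean over all compounds plus 3 SD, cut at about 18% in these data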;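 further: higher means more holoenzyme dissociation and a rise in polarization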
Target sequence (P31323 whole entry, looked up, other chains not shown, the tested form may be a part): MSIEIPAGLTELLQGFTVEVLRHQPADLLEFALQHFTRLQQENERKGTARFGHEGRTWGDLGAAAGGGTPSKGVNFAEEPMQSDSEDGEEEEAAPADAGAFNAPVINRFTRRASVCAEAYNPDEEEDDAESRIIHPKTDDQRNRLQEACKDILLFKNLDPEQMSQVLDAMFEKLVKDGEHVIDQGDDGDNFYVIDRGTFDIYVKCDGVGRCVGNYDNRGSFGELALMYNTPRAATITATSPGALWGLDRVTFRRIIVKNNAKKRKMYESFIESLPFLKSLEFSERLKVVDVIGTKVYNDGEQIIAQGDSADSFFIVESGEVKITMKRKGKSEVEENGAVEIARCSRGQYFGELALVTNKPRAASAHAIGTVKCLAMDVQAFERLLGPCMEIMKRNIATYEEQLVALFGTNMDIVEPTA
VIM-2 inh: inhibitors of Pseudomonas aeruginosa VIM-2 metallo-beta-lactamase. inhibition, % at 5.6 µM. AID 1527. purified VIM-2, nitrocefin hydrolysis, epi-absorbance fluorescence. actives 0.89% (n = 290,000);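 active means inhibition above the mean of all tested compounds plus 3 SD, cutoff set per screening run, cut at about 7.5% in these data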;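 further: red hydrolysis product quenches plate fluorescence so inhibitors raise well fluorescence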
PKA-R1A activ: activators of PKA-R1A complex; actives 0.083% (n = 340,000); activation, % at 11.4 µM; PKA-R1A dissociation, Cy5-IP20 fluorescence polarization; scaled: DMSO 0%, 113 µM cGMP 100%;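 active means percent activation above the mean of all tested compounds plus 3 SD, cut at about 19% in these data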;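 further: higher means more PKAc released from R1A so a rise in polarization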
MsrA inh confirm: confirmation of bovine MsrA inhibitors | shares compounds with MsrA inhibitor | purified bovine MsrA, absorbance read-out | inhibition, % at 15.5 µM | actives 41% (n = 2,300) | AID 651822;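 further: coupled to thioredoxin reductase with NADPH and selenocystamine and DMSO as substrate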
Numbers stand for hits; – = inactive; · = not tested or not shown. Unless noted, no stated cut-off is given here; in the data, active means inhibition above about 4.5%; inactive means the rest.

SMILES	bovine MsrA act	IMP-1 inhibitor	MsrA inhibitor	PKA-R2B activ	VIM-2 inh	PKA-R1A activ	MsrA inh confirm
CCn1nc(/C=C/c2ccccc2)nc2c(=O)n(C)c(=O)nc1-2	–	–	5.3	·	–	·	4.6
ClCCN(CCCl)c1ccc(C=NNc2ncccn2)cc1	–	·	6.2	–	·	–	7.4
ClCCN(CCCl)c1ccc(C2=NCCc3ccccc32)cc1	–	·	–	–	·	–	·
CC1CC(OP(O)(=S)c2ccc(N(C)C)cc2NC(=O)c2cccs2)CC(C)(C)C1 (stereo not drawn)	–	–	–	–	–	–	·
ClCCN(CCCl)c1ccc(C=Cc2ccncn2)cc1	–	·	–	·	·	·	·
Cc1ccccc1-c1ccc2n1Cc1cnnn1-c1ccccc1-2	–	·	5.5	–	·	–	–
N#C/C(=C\c1ccc(O)cc1)C(=O)O (tested in a mixture with another compound)	–	·	4.7	–	·	–	–
N#Cc1ncc(N=Cc2ccc(N(CCCl)CCCl)cc2)s1	–	·	5.0	–	·	–	6.2
Cc1cc(N(CCCl)CCCl)ccc1C=NNC(=O)c1cccnc1	–	·	5.3	–	·	–	–
Cc1ccc(-n2c(O)c(C=NCCN3CCOCC3)c(=O)[nH]c2=O)cc1	–	–	–	–	–	–	·
O=c1[nH]c(=O)n(-c2cccc(Cl)c2)c(O)c1C=NCCCN1CCOCC1	–	–	12.8	–	–	–	6.8

Bioassay records (PubChem BioAssay)
